Measurements as given in ChEMBL document CHEMBL1125033, “Structure-activity relationship of antiestrogens. Phenolic analogues of 2,3-diaryl-2H-1-benzopyrans” (J Med Chem, 1990).

How the values were obtained:
[1] = molecular target: T1, Estrogen receptor (Rattus norvegicus) (UniProt P06211+Q62986)
[2] = molecular target: T1, Estrogen receptor (Rattus norvegicus); remark: listed apart in the source
[3] = system: Anti-estrogen binding site (AEBS) (Rattus norvegicus); assay: Relative binding affinity against Antiestrogen binding site(AEBS)
[4] = molecular target: T1, Estrogen receptor (Rattus norvegicus); assay: Relative binding affinity against estrogen receptor(ER); assay type: protein assay
How it was run: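 Uterine cytosol from immature rats primed s.c. with 0.1 μg E₂ 24 h before sacrifice, one uterine equivalent per mL TEA buffer (pH 7.4, 7% DMF). Incubated 18-20 h at 4 °C with ³H-E₂ (5 × 10⁻⁹ M) and competitor at 10⁻⁴–10⁻⁹ M, in triplicate. Charcoal-dextran separation for 20 min, then scintillation counting.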

| Mean weight [1] [mg] | Mean weight [2] [mg] | relative binding affinity (RBA) [3] | relative binding affinity (RBA) [4] | Compound |
| --- | --- | --- | --- | --- |
| 18.6 | 15.3 | 225 |  | C1=C(c2ccccc2)C(c2ccc(OCCN3CCCCC3)cc2)Oc2ccccc21 (stereo not given) |
| 12.4 | 10.6 | 2.2 | 49 | Oc1ccc(C2=Cc3ccc(O)cc3OC2c2ccc(OCCN3CCCCC3)cc2)cc1 (stereo not given) |
| 43.1 | 22.6 | 21 | 0.02 | COc1ccc2c(c1)OC(c1ccc(OCCN3CCCCC3)cc1)C(c1ccccc1)=C2 (stereo not given) |
| 44.2 | 14.2 |  | 2.2 | Oc1ccc(C2=Cc3ccc(O)cc3OC2c2ccc(O)cc2)cc1 (stereo not given) |
| 11.6 | 10.4 | 14 | 4.2 | Oc1ccc(C2=Cc3ccccc3OC2c2ccc(OCCN3CCCCC3)cc2)cc1 (stereo not given) |
| 21.2 | 15.2 | 13 | 9.5 | Oc1ccc2c(c1)OC(c1ccc(OCCN3CCCCC3)cc1)C(c1ccccc1)=C2 (stereo not given) |
| 29.1 | 18.6 | 25 | 8 | COc1ccc(C2=C(C(=O)c3ccc(OCCN4CCCC4)cc3)c3ccccc3CC2)cc1 |
| 25.6 | 25.5 | 6.5 | 93 | O=C(c1ccc(OCCN2CCCC2)cc1)c1c(-c2ccc(O)cc2)sc2cc(O)ccc12 |
